*1 amine or outer side, *2 acyl side, *3 side chain or, on linkers, in order; H or OH if unused. Where a SMILES comes first, the peptide text is derived from it. Side-chain parts run from the residue outwards. [ ]: non-standard residue; d: D form. The star is where a group is joined. NMeF = CN[C@@H](Cc1ccccc1)C(=O)O; NMeD = CN[C@@H](CC(=O)O)C(=O)O; NH(2-Me-phenyl) = Cc1ccccc1N*; X3 = O=C(/C=C/c1ccc(O)cc1)*; Nle = CCCC[C@H](N)C(=O)O; X1 = O=C(Cc1ccc(O)cc1)*; Boc = CC(C)(C)OC(=O)*; CO = O=C([*:1])[*:2]
Assays:
Rattus norvegicus [1] = assay: Ability of intraperitoneally administered compound, to inhibit food intake was measured 0.5 hr after feeding the rats.; assay type: functional; settings: ip
How it was run: (§1)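 Male Sprague–Dawley rats (300–400 g), individually caged, 12 h light/dark cycle, trained ≥14 days to eat powdered chow during first 3 h of dark. Peptide or saline given ip in 0.5 mL 0.9% saline (pH 7.0–8.0) 10 min before food; cumulative intake read at 0.5 and 3 h in same experiment. Five doses, 10 rats/dose; ED50 by logistic fit.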

[2] = biological target: T1, Cholecystokinin receptor type A (Rattus norvegicus, UniProt P30551); assay: Inhibition of [125I]BH-CCK-8 binding to Cholecystokinin type A receptor of rat pancreatic tissue
T1 sequence (P30551 whole entry): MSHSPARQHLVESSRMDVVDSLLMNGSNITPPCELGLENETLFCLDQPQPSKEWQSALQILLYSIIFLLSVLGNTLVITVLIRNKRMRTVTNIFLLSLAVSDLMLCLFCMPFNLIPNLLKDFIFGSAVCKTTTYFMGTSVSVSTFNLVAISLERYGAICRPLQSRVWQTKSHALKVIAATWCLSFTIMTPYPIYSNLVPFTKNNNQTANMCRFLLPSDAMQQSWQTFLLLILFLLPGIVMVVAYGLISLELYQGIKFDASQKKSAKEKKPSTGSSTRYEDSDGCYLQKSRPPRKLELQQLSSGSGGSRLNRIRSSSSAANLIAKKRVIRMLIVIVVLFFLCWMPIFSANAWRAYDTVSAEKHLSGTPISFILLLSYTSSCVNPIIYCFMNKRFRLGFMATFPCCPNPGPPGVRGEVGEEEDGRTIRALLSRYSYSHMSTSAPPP
How it was run: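 Sprague–Dawley rat pancreas homogenized in 50 mM Tris pH 8.0 at 4 °C; washed membranes in 5 mM Tris (pH 7.4) with 5 mM MgCl2, 5 mM DTT, 2 mg/mL BSA, 0.14 mg/mL bacitracin.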

Rattus norvegicus [3] = assay: Ability of intraperitoneally administered compound, to inhibit food intake was measured 3 hr after feeding the rats.; assay type: functional; settings: ip; how it was run: as §1
[4] = biological target: T2, Gastrin/cholecystokinin type B receptor (Rattus norvegicus, UniProt P30553); assay: Binding affinity towards Cholecystokinin type B receptor in rat cortex synaptosomes using [125I]BH-CCK-8 as radioligand; assay type: subcellular, Brain
T2 sequence (P30553 whole entry): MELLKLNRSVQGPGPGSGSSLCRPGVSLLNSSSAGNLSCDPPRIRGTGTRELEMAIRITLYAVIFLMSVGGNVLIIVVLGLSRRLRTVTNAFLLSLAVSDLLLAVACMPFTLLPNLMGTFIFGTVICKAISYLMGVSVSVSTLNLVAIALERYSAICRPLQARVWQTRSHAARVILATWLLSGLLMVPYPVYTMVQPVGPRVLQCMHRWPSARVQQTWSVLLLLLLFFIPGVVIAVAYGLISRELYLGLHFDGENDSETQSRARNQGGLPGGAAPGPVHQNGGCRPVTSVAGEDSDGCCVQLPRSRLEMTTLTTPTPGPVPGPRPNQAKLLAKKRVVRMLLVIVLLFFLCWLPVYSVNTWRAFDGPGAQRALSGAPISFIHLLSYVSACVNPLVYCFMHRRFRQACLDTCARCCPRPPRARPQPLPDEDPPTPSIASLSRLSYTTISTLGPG

SMILES	Ki [2] [nM]	Ki [4] [nM]	ED50 (Rattus norvegicus [1]) [µg/kg]	ED50 (Rattus norvegicus [3]) [µg/kg]
Cc1ccccc1NC(=O)NCCCC[C@H](NC(=O)[C@H](Cc1c[nH]c2ccccc12)NC(=O)OC(C)(C)C)C(=O)N[C@@H](CC(=O)O)C(=O)N(C)[C@@H](Cc1ccccc1)C(N)=O	0.3	–	0.9	3.2
Cc1ccccc1NC(=O)NCCCC[C@H](NC(=O)[C@H](Cc1c[nH]c2ccccc12)NC(=O)OC(C)(C)C)C(=O)N[C@H](CC(=O)O)C(=O)N(C)[C@@H](Cc1ccccc1)C(N)=O	0.53	–	–	–
CCCC[C@H](NC(=O)Cc1ccc(O)cc1)C(=O)NCC(=O)N[C@@H](Cc1c[nH]c2ccccc12)C(=O)N[C@@H](CCCCNC(=O)/C=C/c1ccc(O)cc1)C(=O)N[C@@H](CC(=O)O)C(=O)N(C)[C@@H](Cc1ccccc1)C(N)=O (X1-[Nle]GWK(X3)D[NMeF]-NH2)	3.4	36	–	–
CSCC[C@H](NC(=O)Cc1ccc(OS(=O)(=O)O)cc1)C(=O)NCC(=O)N[C@@H](Cc1c[nH]c2ccccc12)C(=O)N[C@@H](CCSC)C(=O)N[C@@H](CC(=O)O)C(=O)N(C)[C@@H](Cc1ccccc1)C(N)=O	0.98	84	–	–
Cc1ccccc1NC(=O)NCCCC[C@H](NC(=O)[C@H](Cc1c[nH]c2ccccc12)NC(=O)OC(C)(C)C)C(=O)N[C@@H](CC(=O)O)C(=O)N[C@@H](Cc1ccccc1)C(N)=O (Boc-WK([CO-NH(2-Me-phenyl)])DF-NH2)	8.1	–	–	–

Second part, led by results:

Ki [2] [nM]	Ki [4] [nM]	SMILES	ED50 (Rattus norvegicus [1]) [µg/kg]	ED50 (Rattus norvegicus [3]) [µg/kg]
4.2	960	CCCC[C@H](NC(=O)Cc1ccc(O)cc1)C(=O)NCC(=O)N[C@@H](Cc1c[nH]c2ccccc12)C(=O)N[C@@H](CCCC)C(=O)N(C)[C@@H](CC(=O)O)C(=O)N[C@@H](Cc1ccccc1)C(N)=O (X1-[Nle]GW[Nle][NMeD]F-NH2)	3.8	13
51	–	CCCC[C@H](NC(=O)Cc1ccc(O)cc1)C(=O)NCC(=O)N[C@@H](Cc1c[nH]c2ccccc12)C(=O)N[C@@H](CCCC)C(=O)N[C@@H](CC(=O)O)C(=O)N(C)[C@@H](Cc1ccccc1)C(N)=O (X1-[Nle]GW[Nle]D[NMeF]-NH2)	–	–

Reference: ChEMBL document CHEMBL1133743, “CCK peptides with combined features of hexa- and tetrapeptide CCK-A agonists” (J Med Chem, 2000)
